High-throughput results from PubChem BioAssay.
S100A4 inh HTS = inhibitors of S100A4-myosin IIA peptide binding, primary screen, biochemical, fluorescence polarization, TAMRA-MyoIIA peptide | Protein S100-A4 (Homo sapiens), P26447 | hit rate 0.14% among 360,000 | AID 652163, 2013 | inhibition, % at 10.7 µM;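 active = mean inhibition of at least 70% across replicates, with every replicate also reaching that level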
Target sequence (P26447 whole entry, looked up): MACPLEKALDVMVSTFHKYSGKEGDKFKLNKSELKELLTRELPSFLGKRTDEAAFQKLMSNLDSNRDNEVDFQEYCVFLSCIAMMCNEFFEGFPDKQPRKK
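Material: S100A4 monomer protein / Buffer or medium: 50 mM HEPES pH 7.2, 10 mM CaCl2, 100 mM KCl / Times: 5 min incubation before reading / Benchmarks: neutral control DMSO, positive control TFP / Reagent: labelled myosin peptide probe, 5 nM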
SIRT5 block = SIRT5 desuccinylase inhibitors, primary screen, biochemical, fluorescence imaging, single point, set 5; NAD-dependent protein deacylase sirtuin-5, mitochondrial (Homo sapiens), Q9NXA8; Purified SirT5, succinyl-peptide AMC, trypsin-coupled fluorescence; hit rate 1.1% among 330,000; AID 652115, 2013; inhibition, % at 15 µM; in the data active = inhibition above about 15%
Target sequence (Q9NXA8 whole entry, looked up): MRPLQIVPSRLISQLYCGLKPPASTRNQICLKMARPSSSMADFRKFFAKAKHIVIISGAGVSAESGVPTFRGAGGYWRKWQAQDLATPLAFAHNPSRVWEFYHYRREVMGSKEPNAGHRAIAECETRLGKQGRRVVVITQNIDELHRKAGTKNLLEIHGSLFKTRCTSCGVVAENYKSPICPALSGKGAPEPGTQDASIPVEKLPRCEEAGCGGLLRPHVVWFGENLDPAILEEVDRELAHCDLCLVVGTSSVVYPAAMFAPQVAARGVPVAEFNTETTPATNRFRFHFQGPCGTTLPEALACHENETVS
ERAP1 inh = human ERAP1 aminopeptidase inhibitors, primary screen, biochemical, single point, plate reader | hit rate 0.15% among 340,000 | inhibition, % at 10.7 µM | Endoplasmic reticulum aminopeptidase 1 (Homo sapiens), Q9NZ08 | recombinant ERAP1, Leu-AMC fluorescence, 60 min;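 active = mean replicate inhibition of at least 30%, or all replicates individually reaching that 30% level; inactive = mean below 30% and not every replicate reaching it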
rRNA inh HTS = reduced GFP signal of wild-type E. coli, primary screen, bacterial rRNA inhibitor project, GFP/RFP fluorescence, OD600, single point; E. coli WT GFP vs humanized-ribosome RFP mutants, 24 h; hits give low values; DMSO median 0, no signal -100; GFP signal change (wild-type ribosome), % (no concentration beside the values); hit rate 1.6% among 350,000;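 active = significant combined selectivity score with lowered wild-type GFP, culture density cut under 30%, mutant RFP and density less affected; inactive = any of these conditions unmet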
F508del corr = F508del CFTR correction, initial screen, CFBE line, single point; CFBE cells, YFP halide quenching; stimulated with forskolin plus potentiator P3; % fluorescence drop versus neutral controls; activity (quench increase), % at 7.58 µM; hit rate 0.36% among 350,000; AID 720511, 2013;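 active = mean added fluorescence quench of at least 8% versus neutral control, with both replicates also reaching 8%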;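 note: cells transiently co-express mutant CFTR-F508del with the halide-sensitive YFP; corrector assay measuring rescue of mutant channel to the surface after 24 h compound exposure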
Of the large screens only hits and unclear results are named; the others gave an inactive call; ! = not confirmed by another sample. This is a sample that favours compounds with a hit; in the whole collection about 3.1% have one here.

CCOC(=O)c1ccc(CC(=O)c2oc3cc(O)ccc3c2C)o1	rRNA inh HTS -22
Cc1nc(Nc2ccc(S(N)(=O)=O)cc2)sc1C(=O)Nc1ccccc1	rRNA inh HTS -35.1
C[C@H](CO)N1C[C@H](C)[C@H](CN(C)S(=O)(=O)c2ccc(F)cc2)OCCCC[C@H](C)Oc2ccc(NC(=O)c3ccccc3)cc2C1=O	none
O=S(=O)(Nc1ccc(-c2nc3cccnc3s2)cc1)c1cc(F)ccc1F	rRNA inh HTS -20
CCc1ccc(S(=O)(=O)Nc2ccc(-c3nc4cccnc4s3)cc2)s1	none
COc1cccc(NC(=O)CN2C(=O)NC3(CCCCCC3)C2=O)c1	F508del corr 8.8
Cc1cccc(S(=O)(=O)N2CCCCN3[C@H](CO)[C@H](c4ccc(-c5ccccc5)cc4)[C@H]3C2)c1	none (no result: rRNA inh HTS)
COc1cccc(-c2csc(NC(=O)Nc3ccccc3)n2)c1	rRNA inh HTS -27.6
COc1cccc([C@@H]2CC=C(C(=O)O)[C@H](c3ccccc3)N2S(=O)(=O)c2ccc(C)cc2)c1	none
C[C@H](CO)N1C[C@H](C)[C@H](CN(C)C(=O)C2CCOCC2)Oc2cc(C3=CCCCC3)ccc2S1(=O)=O	none
Cn1cc(/C=N/NC(=O)c2ccccc2O)c2ccccc21	none
CN(C)C(=O)C[C@@H]1C[C@H]2c3cc(NS(C)(=O)=O)ccc3O[C@H]2[C@H](CO)O1	none
O=C1CN(Cc2ccccc2)C[C@@H]2[C@H](c3ccc(-c4ccccc4)cc3)[C@H](CO)N12	SIRT5 block 22 (no result: ERAP1 inh)
O=C(c1cccnc1)N1C[C@H]2[C@@H](c3ccccc31)[C@H](CO)N2CC1CCCC1	none
CN(C)C(=O)c1ccc(-c2ccc3c(c2)[C@H]2[C@H](CCN2C(=O)C2CC2)[C@H](CO)N3C)cc1	none
C[C@@H]1CN([C@H](C)CO)C(=O)c2cc(NS(C)(=O)=O)ccc2O[C@@H](C)CCCCO[C@@H]1CN(C)S(C)(=O)=O	none (no result: S100A4 inh HTS, SIRT5 block, ERAP1 inh)
Cc1cc(NC(=S)Nc2cccnc2)ccc1Br	rRNA inh HTS -46
COc1ccccc1CN(C)C(=O)C(c1ccccc1)c1ccccc1	none
COc1ccc(NC(=O)Nc2ccc3c(c2)C(=O)N([C@@H](C)CO)C[C@@H](C)[C@H](CN(C)S(=O)(=O)c2ccc(F)cc2)OCCCC[C@@H](C)O3)cc1	SIRT5 block 15
COc1ccc(NC(=O)Nc2ccc3c(c2)C(=O)N([C@H](C)CO)C[C@H](C)[C@@H](CN(C)S(=O)(=O)c2ccccc2)OCCCC[C@H](C)O3)cc1	SIRT5 block 16
COCCCN=C1NN=C(c2cc(C)n(Cc3ccco3)c2C)CS1	F508del corr 18.4
COc1ccc(OC)c(-c2cnc(OC(C)(C)C)nc2OC(C)(C)C)c1	F508del corr 14.2 (no result: SIRT5 block)
COc1ccc(S(=O)(=O)Nc2ccc3c(c2)CC(=O)N([C@@H](C)CO)C[C@@H](C)[C@H](CN(C)CC2CCCCC2)O3)cc1	SIRT5 block 24
Cc1ccc(S(=O)(=O)N(C)C[C@H]2Oc3ccc(NC(=O)Nc4ccc5c(c4)OCO5)cc3C(=O)N([C@H](C)CO)C[C@H]2C)cc1	none
O=C(C1CCCC1)N1[C@H](CO)[C@H](c2ccccc2)C12CN(CCC(F)(F)F)C2	none
CC(=O)N(C)c1ccc(NC(=O)COc2ccc(Br)cc2C)cc1	none (no result: F508del corr)
O=C(NCc1ccccc1)c1cc(-c2ccncc2)nc2ccc(S(=O)(=O)N3CCOCC3)cc12	none
COc1ccc(S(=O)(=O)Nc2ccc3c(c2)C(=O)N([C@@H](C)CO)C[C@H](C)[C@H](CN(C)CC2CC2)O3)cc1	SIRT5 block 27!
O=C(N=Nc1c(O)[nH]c2ccc(Br)cc12)c1ccccc1-n1cccc1	rRNA inh HTS -29, F508del corr 13
COc1ccc(S(=O)(=O)N(C)C[C@H]2Oc3ccc(NC(=O)NC4CCCCC4)cc3C(=O)N([C@@H](C)CO)C[C@@H]2C)cc1	SIRT5 block 19
Cc1ccc(S(=O)(=O)N2[C@@H](c3ccccc3)C(C(=O)O)=CC[C@H]2c2ccc(Cl)cc2)cc1	SIRT5 block 25.5
O=C(c1cc2nc(-c3ccccc3)cc(-c3ccccc3)n2n1)N1CCCC1	none
Cc1cccc(-c2ccc([C@H]3[C@@H](CO)N4C(=O)CN(C(=O)c5cnccn5)C[C@H]34)cc2)c1	none (no result: S100A4 inh HTS, SIRT5 block, ERAP1 inh, F508del corr)
NC1=C(Br)C(=O)c2ncccc2C1=O	none
CN(CCOc1ccccc1)CC(=O)Nc1ccc(Cl)c(S(=O)(=O)N(C)C)c1	rRNA inh HTS -37 (no result: F508del corr)
COc1ccc(OCCOc2ccc(S(=O)(=O)N3CCCC3)cc2[N+](=O)[O-])cc1	SIRT5 block 27
CC(=O)c1ccccc1OCCCOc1cccc2cccnc12	none
CC(C)CC#Cc1ccc2c(c1)O[C@@H](CN(C)S(=O)(=O)c1cccc(F)c1)[C@@H](C)CN([C@@H](C)CO)S2(=O)=O	SIRT5 block 20 (no result: rRNA inh HTS)
O=C(Nc1ccnn1C1CCN(Cc2ccc(OC(F)F)cc2)CC1)C1CCCC1	SIRT5 block 19.2
Cc1cccc(C)c1NC(=O)COC(=O)c1cc(=O)[nH]c2ccccc12	SIRT5 block 17
C[C@H]1CCCCO[C@H](CN(C)C(=O)Nc2ccc(F)cc2)[C@@H](C)CN([C@@H](C)CO)C(=O)c2cc(N(C)C)ccc2O1	none (no result: S100A4 inh HTS, SIRT5 block, ERAP1 inh)
C[C@@H]1CN([C@H](C)CO)C(=O)c2cccc(NC(=O)c3ccc(-c4nccs4)cc3)c2O[C@H]1CN(C)S(=O)(=O)c1ccc(F)cc1	none
O=C(N/N=C/c1cccnc1)c1ccccc1NS(=O)(=O)c1cccs1	rRNA inh HTS -30.5
COc1ccc(S(=O)(=O)N(C)C[C@@H]2Oc3ccc(NC(=O)C4CC4)cc3CC(=O)N([C@H](C)CO)C[C@H]2C)cc1	none
Cn1nc(-c2ccccc2)c(CN2CCN(c3ncccn3)CC2)c1Cl	rRNA inh HTS -34 (no result: SIRT5 block)
O=C(CCC(F)(F)F)N1CCCC(N2CCN(c3cccc(Cl)c3)CC2)C1 (stereo not given)	rRNA inh HTS -23
C[C@@H]1CN([C@H](C)CO)C(=O)c2cc(NS(=O)(=O)c3cccs3)ccc2O[C@@H](C)CCCCO[C@@H]1CN(C)Cc1ccc(C(F)(F)F)cc1	SIRT5 block 19
CCCCCCNC(=O)c1ccc(Br)o1	SIRT5 block 32
CCOc1ccccc1N1CCN(C(=S)NCc2ccccc2)CC1	rRNA inh HTS -22
Cc1ccc(S(=O)(=O)Nc2ccc3c(c2)C(=O)N([C@@H](C)CO)C[C@@H](C)[C@H](CN(C)S(C)(=O)=O)O3)cc1	none
C[C@@H]1CN([C@@H](C)CO)C(=O)c2cc(NS(=O)(=O)c3cccs3)ccc2O[C@@H](C)CCCCO[C@H]1CN(C)Cc1ccc(C(F)(F)F)cc1	none
